Results as given in ChEMBL document CHEMBL4000160, “Wasabisides A-E, Lignan Glycosides from the Roots of Wasabia japonica” (J Nat Prod, 2016).

Tests used:
C6 = assay: Induction of nerve growth factor secretion in rat C6 cells at 20 uM after 24 hrs by ELISA relative to control; assay type: functional
Method in brief: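 C6 glioma cells (Korean Cell Line Bank) seeded 1 × 10^5 cells/well; after 24 h switched to serum-free DMEM with 20 μM compound for 24 h. NGF in conditioned medium quantified by ELISA, given as % of untreated control (100%). 6-Shogaol positive control; mean ± SD of three independent experiments.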

BV-2 = assay: Antineuroinflammatory activity in mouse BV2 cells assessed as inhibition of LPS-induced nitric oxide production after 24 hrs by Griess assay; assay type: functional, cell-based; conditions: BV-2, 24 h
Method in brief: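 BV2 microglia seeded at 4 × 10^4 cells/well, exposed with or without graded compound concentrations, stimulated with LPS 100 ng/mL for 24 h. Nitrite in medium measured by mixing supernatant 1:1 with Griess reagent (0.1% N-1-naphthylethylenediamine, 1% sulfanilamide, 5% phosphoric acid), absorbance read at 570 nm after 10 min against sodium nitrite standard curve. NG-monomethyl-L-arginine positive control.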

A549 = assay: Cytotoxicity against human A549 cells after 48 hrs by SRB assay; assay type: functional, cell-based; conditions: A549, 48 h
Method in brief: (§1)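 Human tumor lines from ATCC, maintained at Korea Research Institute of Chemical Technology; cytotoxicity determined by sulforhodamine B (SRB) method, reported as IC50.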

SK-MEL-2 = assay: Cytotoxicity against human SK-MEL-2 cells after 48 hrs by SRB assay; assay type: functional, cell-based; conditions: SK-MEL-2, 48 h; method in brief: as §1
BT-549 = assay: Cytotoxicity against human BT549 cells after 48 hrs by SRB assay; assay type: functional, cell-based; conditions: BT-549, 48 h; method in brief: as §1
SK-OV-3 = assay: Cytotoxicity against human SKOV3 cells after 48 hrs by SRB assay; assay type: functional, cell-based; conditions: SK-OV-3, 48 h; method in brief: as §1
[1] = Cytotoxicity against rat C6 cells assessed as cell viability at 20 uM by MTT assay relative to control; assay type: cell-based; conditions: read-out: Activity
Method in brief: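 C6 glioma cells seeded 1 × 10^5 cells/well, treated 24 h later in serum-free DMEM with 20 μM compound for 24 h; viability by MTT assay, expressed as % of untreated control. Mean ± SD of three independent experiments.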

Row | SMILES | Activity (C6) [%] | IC50 (BV-2) [µM] | IC50 (A549) [µM] | IC50 (SK-MEL-2) [µM] | IC50 (BT-549) [µM] | IC50 (SK-OV-3) [µM] | viability at 20 µM [1] [%]
1 | COc1cc(C[C@@H]2C(=O)OC[C@H]2[C@@H](O)c2cc(OC)c(O[C@@H]3O[C@H](CO)[C@@H](O)[C@H](O)[C@H]3O)c(OC)c2)ccc1O | 99.4 | > 50 | > 10 | > 10 | > 10 | > 10 | 102
2 | COc1cc(C[C@@H]2C(=O)OC[C@H]2[C@@H](O)c2ccc(O[C@@H]3O[C@H](CO)[C@@H](O)[C@H](O)[C@H]3O)c(OC)c2)ccc1O | 103.3 | > 50 | > 10 | > 10 | > 10 | > 10 | 98.2
3 | COc1cc(C[C@H]2C(=O)OC[C@@H]2C(=O)c2ccc(O[C@@H]3O[C@H](CO)[C@@H](O)[C@H](O)[C@H]3O)c(OC)c2)ccc1O | 122.1 | > 50 | > 10 | > 10 | > 10 | > 10 | 101
4 | COc1cc([C@H](O)[C@@H]2COC(=O)[C@H]2Cc2ccc(O[C@@H]3O[C@H](CO)[C@@H](O)[C@H](O)[C@H]3O)c(OC)c2)ccc1O | 104.3 | > 50 | > 10 | > 10 | > 10 | > 10 | 102
5 | COc1cc(C[C@@H]2C(=O)OC[C@H]2[C@@H](O[C@@H]2O[C@H](CO)[C@@H](O)[C@H](O)[C@H]2O)c2ccc(O)c(OC)c2)ccc1O | 150.7 | > 50 | > 10 | > 10 | > 10 | > 10 | 100
6 | O=C(O)c1ccccc1 [BENZOIC ACID] | 114.5 | > 50 | > 10 | > 10 | > 10 | > 10 | 96.4
7 | O=C(O)/C=C/c1ccc(O)cc1 [COUMARIC ACID] | 129.2 | > 50 | > 10 | > 10 | 10 | > 10 | 198
8 | COc1cc(/C=C/C(=O)O)ccc1O [FERULATE] | 110.7 | > 50 | > 10 | > 10 | > 10 | > 10 | 95
9 | CCCCC/C=C/C(=O)CCc1ccc(O)c(OC)c1 [SHOGAOL] | 165.7 |  |  |  |  |  | 115
10 | COc1cc(C(=O)O)cc(OC)c1O [SYRINGIC ACID] | 125.5 | > 50 | > 10 | > 10 | > 10 | > 10 | 95.9
11 | CNC(=N)NCCC[C@H](N)C(=O)O [TILARGININE] |  | 17.6 |  |  |  |  | 
